Screens from PubChem BioAssay.
The full list was thinned out, with hits kept by preference.
T cruzi inh: T. cruzi replication inhibition. T. cruzi beta-gal in NIH3T3, luminescence, 90 h. inhibition, % (no concentration beside the values). 1.4% of 300,000 active;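 active = mean inhibition across valid replicates above about 55%, limit read from the data; inconclusive = mean below that limit but half or more replicates reach it; inactive = mean below it, under half of replicates reach it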;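 also: signal also drops with host cell toxicity which is not excluded here; 0% = plate median of DMSO wells and 100% = zero luminescence signal; higher percent means less beta-gal luminescence so fewer parasites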
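Assay system: NIH/3T3 fibroblasts plus reporter T. cruzi. Amount: NIH/3T3 cells, 5,000 per well. Buffer or medium: DMEM, 2% fetal bovine serum. Doses: compound pinned at 50 nL/well, DMSO. Schedule: ≥90 h infection period, 3 h prior cell attachment. Signal: luminescent β-galactosidase signal after 60 min lysis. Read-out: parasite load inhibition, %.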
PolyA inh: inhibitors of polyadenylation in S. cerevisiae; S. cerevisiae SKY197-pL101 polyadenylation reporter, beta-gal luminescence; efflux-impaired pdr1/pdr3 knockout yeast; score 100 = 6 SD above DMSO; activity score, % at 12 µM; 0.02% of 300,000 active;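 active = lowest replicate activity score at least 50, where 100 means six control SD above control mean; inconclusive = lowest score under 50 but half or more replicates reach 50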;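 also: yeast exposed to compound for 9 h at 30 °C; higher score means more reporter readthrough which indicates perturbed polyadenylation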
Lmaj promast: reduces viability of Leishmania major promastigotes. inhibition, % at 10 µM. 9% of 200,000 active. AID 1063. resazurin fluorescence viability; in the data active = inhibition above about 50%;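 also: promastigotes grown with compound for 44 hours at 28 °C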
NALP1 yeast inh: NALP1 inhibition; S. cerevisiae NALP1/ASC/caspase-1 growth, X-gal OD620, 72 h; inhibition, % at 10 µM; AID 2071; 0.61% of 280,000 active; in the data active = inhibition mostly above about 24%, no sharp cut-off; inactive = mostly below about 32%
NLRP3 yeast inh: inhibitors of NALP3 inflammasome in yeast; 0.39% of 330,000 active; inhibition, % at 10 µM; Yeast reconstituted NLRP3/ASC/caspase-1, beta-gal luminescence, 24 h;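 active = inhibition of 50% or more; inactive = inhibition below 50%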;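 also: plate controls were induced DMSO wells for no effect and uninduced yeast grown without galactose for full effect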
Calb FLC: C. albicans growth modulation with fluconazole; C. albicans CaCi-2 + fluconazole, Alamar Blue growth, 48 h; 0.57% of 300,000 active; AID 1979; growth inhibition, % (concentration not given with the values);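 active = growth inhibition above about 58% in most replicates, limit read from the data, passing the limit was not always enough; inconclusive = exactly half the replicates above a set limit; inactive = most replicates below a set limit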;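 also: all wells also contain fluconazole at 8 µg/ml as a sub-toxic cotreatment; 0% = median of DMSO wells and 100% = median of geldanamycin control wells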
Starred values were filed as active, the others as inactive.

N#Cc1nccnc1S(=O)(=O)c1cccs1 was read as T cruzi inh 14, PolyA inh -32, NALP1 yeast inh 23*, NLRP3 yeast inh 46 and Calb FLC -9.
`CC(=O)Nc1ccc(NC(=O)C(C)OC(=O)CNS(=O)(=O)/C=C/c2ccc(C)cc2)cc1` (stereo not given) gave T cruzi inh -15, PolyA inh -9, NLRP3 yeast inh -5 and Calb FLC 1.
O=C(CCc1ccc(Oc2cc([N+](=O)[O-])cc([N+](=O)[O-])c2)cc1)Nc1cccc(Cl)c1 was read as T cruzi inh 50, PolyA inh -11, Lmaj promast 100*, NALP1 yeast inh 13 and Calb FLC -5.
For COc1cc2c(cc1NC(=O)COC(=O)[C@@H](NS(=O)(=O)c1ccccc1)C(C)C)oc1ccccc12 the results were T cruzi inh 30, PolyA inh 16, Lmaj promast 99*, NALP1 yeast inh 33, NLRP3 yeast inh 20 and Calb FLC 9.
O=C(CN1CCN(S(=O)(=O)c2ccc3ccccc3c2)CC1)Nc1ccc2c(c1)CCC2 was read as T cruzi inh 12, PolyA inh 8, Lmaj promast 89*, NALP1 yeast inh 34, NLRP3 yeast inh 15 and Calb FLC 1.
Screening FC(F)(F)c1cccc(N2CCN(CC3CC=CCC3)CC2)c1 (stereo not given) returned T cruzi inh 19, PolyA inh 0, Lmaj promast 93*, NALP1 yeast inh 7, NLRP3 yeast inh 5 and Calb FLC -9.
`O=C1CC(/C=C/c2ccccn2)=Nc2ccccc2N1` gave T cruzi inh 12, PolyA inh 4, Lmaj promast 82*, NALP1 yeast inh 11, NLRP3 yeast inh 17 and Calb FLC 11.
Screening CC1CCCCC12NC(=O)N(CC(=O)Nc1sc3c(c1C(N)=O)CCC3)C2=O (stereo not given) returned T cruzi inh -28, PolyA inh 27, Lmaj promast 3, NALP1 yeast inh 23, NLRP3 yeast inh 15 and Calb FLC -14.
For CC(=O)c1coc2ccc(OCCN3CCCCC3)cc12 the results were T cruzi inh 13, PolyA inh 0, Lmaj promast 91*, NALP1 yeast inh 11, NLRP3 yeast inh 16 and Calb FLC -2.
Screening CSCc1ccc(C(=O)Nc2ccc(C(N)=O)cc2)cc1 returned T cruzi inh -5, PolyA inh -5, Lmaj promast -2, NALP1 yeast inh 0, NLRP3 yeast inh 12 and Calb FLC 5.
For COc1cc(OC)cc(N(C(=O)c2ccco2)C(C(=O)NC2CCCC2)c2ccc(N(C)C)cc2)c1 (stereo not given) the results were T cruzi inh 18, PolyA inh 7, Lmaj promast 17, NALP1 yeast inh -2 and NLRP3 yeast inh 18.
Screening COCCn1c(-c2ccc(Br)cc2)nc2oc3cc(OC)ccc3c(=O)c2c1=O returned T cruzi inh -2, PolyA inh 16, NALP1 yeast inh 18, NLRP3 yeast inh 1 and Calb FLC -18.
For CCN(CC)CCNC(=S)Nc1ccc(Cl)cc1 the results were T cruzi inh 12, PolyA inh 8, Lmaj promast -6, NALP1 yeast inh 2, NLRP3 yeast inh 0 and Calb FLC 4.
`COc1ccc(NC(=O)Nc2ccc(Cc3ccncc3)cc2)cc1OC` gave T cruzi inh -22, PolyA inh 8, Lmaj promast 96*, NALP1 yeast inh 26, NLRP3 yeast inh 14 and Calb FLC 1.
CCOc1ccc(-n2c(SCC(=O)NCc3ccco3)nnc2-c2c[nH]c3ccccc23)cc1 was read as T cruzi inh -13, PolyA inh -11, Lmaj promast 93*, NALP1 yeast inh 24, NLRP3 yeast inh 9 and Calb FLC 2.
For Cc1ccc(/C=C(\C#N)C(=O)NCCN2CCOCC2)cc1 the results were T cruzi inh -10, PolyA inh -3, Lmaj promast 3, NALP1 yeast inh 21*, NLRP3 yeast inh 17 and Calb FLC -2.
`O=C(C1=C[C@H](C2CC2)C[C@H](OCc2ccc(CO)cc2)O1)N1CCN(Cc2ccc3c(c2)OCO3)CC1` gave T cruzi inh 44, PolyA inh -7, Lmaj promast 31, NALP1 yeast inh -2, NLRP3 yeast inh 18 and Calb FLC 10.
COc1ccc(NC(=O)CS(=O)(=O)Cc2ccccc2)c([N+](=O)[O-])c1 was read as T cruzi inh 0, PolyA inh -14, NALP1 yeast inh 15, NLRP3 yeast inh 20 and Calb FLC 14.
`O=C(CCCc1nc2ccccc2s1)NC(c1ccccc1)c1ccccc1` gave T cruzi inh 10, PolyA inh -4, Lmaj promast -1, NALP1 yeast inh 27, NLRP3 yeast inh -12 and Calb FLC 4.
O=C(c1cccs1)N1N=C(c2ccc(O)cc2)CC1c1ccccc1 (stereo not given) was read as T cruzi inh -10, PolyA inh -39, Lmaj promast 64*, NALP1 yeast inh 15, NLRP3 yeast inh 7 and Calb FLC -6.
CCOC(=O)C(C(=O)OCC)c1cc(Br)c2noc3c2c1C(=O)c1ccccc1-3 was read as T cruzi inh 65*, PolyA inh 19, Lmaj promast 100*, NALP1 yeast inh 28, NLRP3 yeast inh 17 and Calb FLC 16.
Screening Cc1ccccc1Nc1nc(N)nc(CN(C)Cc2ccccc2Cl)n1 returned T cruzi inh 0, PolyA inh 2, Lmaj promast 51*, NLRP3 yeast inh 14 and Calb FLC -48.
C/C(Cn1cnc([N+](=O)[O-])n1)=N/NC(=O)COc1ccccc1Cl was read as T cruzi inh 56*, PolyA inh -7, Lmaj promast 26, NALP1 yeast inh 39, NLRP3 yeast inh -2 and Calb FLC 13.
N#Cc1cc(N2CCCCC2)c([N+](=O)[O-])cc1C#N was read as T cruzi inh -4, PolyA inh -11, Lmaj promast -2, NALP1 yeast inh 13, NLRP3 yeast inh 10 and Calb FLC -33.
O=C1C2CCCN2C(c2ccc(F)c(F)c2)N1c1cccc(Cl)c1 (stereo not given) was read as T cruzi inh 0, PolyA inh 3, Lmaj promast -1, NALP1 yeast inh 44*, NLRP3 yeast inh -3 and Calb FLC 2.
For CN(C)CCCCOc1ccc(F)cc1 the results were T cruzi inh inconclusive, PolyA inh 15, Lmaj promast -1, NALP1 yeast inh 3, NLRP3 yeast inh 7 and Calb FLC -1.
CN1CCN(CCOCCOc2c(Cl)cc(Cl)cc2Cl)CC1 was read as T cruzi inh 49, PolyA inh -2, NLRP3 yeast inh 26 and Calb FLC -24.
